Data published in paper PMC12491721 (Acta Pharmaceutica Sinica. B, 2025).

Legend:
[1] = test system: PTP1B; assay: In vitro PTP1B proteolysis; type: cell-based, mouse; details: IFN-γ-treated GL261 cells, Western blot
[2] = test system: GL261 cells; assay: Cytotoxicity, CCK-8; type: cell-based, mouse; details: GL261, 24 h, n = 5
In short: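 GL261 cells were exposed to test compound for 24 h, then incubated 20 min in medium containing 10% CCK-8. Absorbance was read at 450 nm. For the +L arm, the zero-concentration point is cells receiving laser without compound. n = 5.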

[3] = test system: intratumoral CD8+ T cells; assay: Exhaustion markers PD-1 and Tim3 in tumor-derived T cells; type: cell-based, mouse; details: for Tim3 expression (Tim3-positive cells) / PD-1 expression (PD-1-positive cells): 5 μmol/L, 48 h, n = 3, mean ± SD; for Tim3 expression (Tim3-positive cells): untreated 65.6 ± 4.84%; for PD-1 expression (PD-1-positive cells): untreated 69.6 ± 6.46%; for PD-1 and Tim3 levels: 24 h, no significant differences between the two groups
[4] = Brain accumulation in orthotopic GBM model, NIRF imaging; type: in vivo, BALB/c-nu mice; details: for time of peak accumulation in brain: orthotopic GL261, i.v., NIRF imaging
In short: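 Orthotopic model: 1 × 10^5 GL261 cells in saline were injected stereotactically into the brains of BALB/c-nu mice (2.0 mm lateral, 0.5 mm anterior to bregma, 3.0 mm depth, 1 μL/min). Test compound or VPF was given i.v. at an equivalent 3 mg/kg VPF content. Brain accumulation was followed by whole-body NIRF imaging, with ex vivo NIRF imaging of GBM tissue at 6 h.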

[5] = test system: GL261 cells; assay: Coculture assay, lysis of GL261 cells by T cells; type: cell-based, mouse; details: T cells treated 5 μmol/L 48 h, coculture 1 h, CCK-8, n = 3
In short: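 Intratumoral CD8+ T cells were isolated with CD8 microbeads from subcutaneous GL261 flank tumours in C57BL/6 mice and kept in RPMI1640 with 10% FBS at 37 °C, 5% CO2. They were stained with Far red CFSE and treated 48 h at 5 μmol/L. They were then cocultured 1 h with green CFSE-labelled GL261 cells. GL261 viability was measured by CCK-8.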

[6] = test system: intratumoral T cells; assay: Extracellular IFN-γ release from tumor-derived T cells; type: cell-based, mouse; details: n = 3
[7] = test system: Cat D; assay: Enzyme cleavage, HPLC; type: in vitro ADME; details: pH 5.5 MES buffer, 37 °C, 10 μg/mL enzyme
In short: (§1)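 The self-assembled nanoparticle was incubated at 37 °C in pH 5.5 MES buffer with 10 μg/mL of a single protease: Cat B, Cat D, Cat E, Cat L, caspase-3 or MMP-9. Cat B was also tested in the presence of its irreversible inhibitor Z-FA-FMK. Parent conjugate and cleavage products were followed by HPLC.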

[8] = test system: GL261 cells; assay: Intracellular ROS generation, DCFH-DA; type: cell-based, mouse; details: GL261, 5 μmol/L 24 h, n = 3
In short: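 GL261 cells were treated 24 h at 5 μmol/L, then loaded with DCFH-DA for 30 min before irradiation (40 mW, 500 s) or no irradiation. Intracellular DCF fluorescence was the read-out. n = 3.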

[9] = test system: GL261 tumor; assay: Immune cell analysis of tumor tissues, flow cytometry; type: in vivo, C57BL/6 mice; details: for apoptosis rate of T cells within tumor tissues vs saline group: CD8+Annexin V+, +L groups
In short: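 Female C57BL/6 mice (6 weeks) bore left-flank tumours from 5 × 10^6 subcutaneous GL261 cells. Treatment was i.v. at 3 mg/kg VPF equivalent; +L groups received 671 nm laser, 100 mW, 15 min, 3 h post-injection. On Day 3, tumours were enzymatically dissociated, Fc-blocked 5 min and antibody-stained 45 min. Flow cytometry gated CD45+CD3+CD8+ cytotoxic T cells and CD8+Annexin V+ damaged T cells. n = 5.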

[10] = test system: Cat B; assay: Target enzyme-specific cleavage, HPLC; type: in vitro ADME; details: pH 5.5 MES buffer, 37 °C, 10 μg/mL Cat B
In short: as §1

[11] = test system: Cat L; assay: Enzyme cleavage, HPLC; type: in vitro ADME; details: pH 5.5 MES buffer, 37 °C, 10 μg/mL enzyme
In short: as §1

[12] = test system: caspase-3; assay: Enzyme cleavage, HPLC; type: in vitro ADME; details: pH 5.5 MES buffer, 37 °C, 10 μg/mL enzyme
In short: as §1

[13] = Drug loading capacity calculated from molecular weights; type: physicochemical
In short: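 Loading was calculated as (PROTAC MW 1411.59 + VPF MW 702.81) divided by the MW of the whole prodrug conjugate (2595.98). The cathepsin B-cleavable RRK peptide (464.61) is excluded from the numerator.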

[14] = test system: MMP-9; assay: Enzyme cleavage, HPLC; type: in vitro ADME; details: pH 5.5 MES buffer, 37 °C, 10 μg/mL enzyme
In short: as §1

[15] = test system: GL261 tumor; assay: Therapeutic efficacy in subcutaneous GL261 GBM model; type: in vivo, C57BL/6 mice; details: subcutaneous GL261, i.v. 3 mg/kg VPF equivalent, +L
[16] = test system: Cat E; assay: Enzyme cleavage, HPLC; type: in vitro ADME; details: pH 5.5 MES buffer, 37 °C, 10 μg/mL enzyme
In short: as §1

[17] = Hydrodynamic size by dynamic light scattering; type: physicochemical; details: DLS, aqueous condition (saline, 1 mg/mL), mean ± SD, n = 5
In short: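 Nanoassemblies formed spontaneously in aqueous medium without carrier. They were dispersed at 1 mg/mL in saline and sized by dynamic light scattering (hydrodynamic diameter). Morphology was checked by TEM.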

[18] = absence of laser irradiation (-L)

Compound: Cc1cc(-c2c3ccccc3c(Br)c3sc(C)c(C)c23)cc(C)c1O[C@H](Cc1ccccc1)C(=O)O [ertiprotafib, reference compound]
- PTP1B levels ([1]; pERK and pAKT decreased): no changes in PTP1B levels
- cytotoxicity ([2]; CCK-8, without laser (-L)): minimum GBM cell death
- Tim3 expression (Tim3-positive cells) [3]: 47.53 ± 3.11%
- PD-1 expression (PD-1-positive cells) [3]: 57.43 ± 5.29%
- PD-1 and Tim3 levels [3]: lower PD-1 and Tim3 levels compared to untreated cells

Compound: VPF–KALAPYIPRRK–ertiprotafib [PNPTP1B]
- brain fluorescence intensity relative to VPF ([4]; orthotopic GL261, i.v. 3 mg/kg VPF equivalent, 6 h post-injection, NIRF, n = 3): 2.16 fold
- time of peak accumulation in brain [4]: 6 h
- GL261 cell lysis by cocultured T cells [5]: significantly increased
- extracellular release of IFN-γ [6]: higher quantity
- stability with Cat D [7]: stable
- PTP1B and related downstream proteins (pERK, pAKT) levels ([1]; 5 μmol/L, 24 h): fully restored to levels similar to those in IFN-γ-untreated cells
- intracellular ROS generation [8, 18]: no ROS generation was detected
- intracellular ROS generation ([8]; laser 40 mW 500 s (+L)): nearly identical
- apoptosis rate of T cells within tumor tissues vs saline group [9]: no significant differences
- increase in cytotoxic T cells in tumor tissues, (+L) relative to (-L) group ([9]; CD45+CD3+CD8+, Day 3, n = 5): 1.2 fold
- time to complete cleavage into PROTAC and VPF–K [10]: ≤ 1 h
- cytotoxicity ([2]; CCK-8, with laser irradiation (+L)): even more potent tumor-killing effect
- cytotoxicity ([2]; CCK-8, without laser (-L)): significantly greater cytotoxicity than ertiprotafib
- stability with Cat L [11]: stable
- stability with caspase-3 [12]: stable
- drug loading capacity, PROTAC share [13]: 54.4%
- drug loading capacity, VPF share [13]: 34.2%
- stability with MMP-9 [14]: stable
- time to complete regression in all mice [15]: ≤ 8 days
- stability with Cat E [16]: stable
- Tim3 expression (Tim3-positive cells) [3]: 30.2 ± 4.33%
- PD-1 expression (PD-1-positive cells) [3]: 42.47 ± 6.41%
- PD-1 and Tim3 levels [3]: lower PD-1 and Tim3 levels compared to untreated cells
- average diameter (hydrodynamic size) [17]: 87.79 ± 1.25 nm

Compound: verteporfin [VPF, reference compound]
- time of peak accumulation in brain [4]: 6 h
- intracellular ROS generation [8, 18]: no ROS generation was detected
- intracellular ROS generation ([8]; laser 40 mW 500 s (+L)): nearly identical
- apoptosis rate of T cells within tumor tissues vs saline group [9]: no significant differences
